What all share (format): functional
For experiment [1], the system named is Escherichia coli. Put plainly: Antimicrobial activity against Escherichia coli J5 transconjugants expressing beta lactamase CTX-M-9 isolated from human flora associated C3H rat infected with Salmonella enterica serotype Virchow and treated with Cefixime-cluvulanic acid by Etest method.
The subject of the next experiment is Salmonella enterica. Description: Antimicrobial activity against Salmonella enterica serotype Virchow 3464b by Etest method. The gist of the method:
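MIC determined by Etest strips on Müller-Hinton agar; E. coli ATCC 25922 used as the quality-control strain. Donor strain grown aerobically in brain heart infusion. Susceptible/resistant categories assigned from CLSI clinical breakpoints or EUCAST epidemiological cutoffs for cefotaxime, ceftazidime, ceftiofur, cefoxitin and cefuroxime. MICs expressed in μg/ml.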

Experiment [2] relates to Escherichia coli. Description: Antimicrobial activity against Escherichia coli ATCC 25922 by Etest method. The gist of the method:
(§1)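 MICs read from Etest strips on Müller-Hinton agar, in μg/ml. E. coli ATCC 25922 served as the QC strain. Susceptible or resistant calls followed CLSI clinical breakpoints or EUCAST epidemiological cutoffs for cefotaxime, ceftazidime, ceftiofur, cefoxitin and cefuroxime.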

Experiment [3] relates to Escherichia coli. Put plainly: Antimicrobial activity against Escherichia coli J5 transconjugants expressing beta lactamase CTX-M-9 isolated from human flora associated C3H rat infected with Salmonella enterica serotype Virchow by Etest method. Summed up: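 Etest MICs on Müller-Hinton agar, in μg/ml, with ATCC 25922 as QC. E. coli J5 transconjugants were isolated from feces of HFA C3H rats inoculated intragastrically with 8 log10 CFU J5, then Virchow donor 2 h later, and given sterile water by gavage instead of antibiotic. Isolates were selected on Drigalski agar with 250 μg/ml rifampin and 4 μg/ml cefixime and confirmed as J5 carrying blaCTX-M-9 by PCR/PFGE.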

Experiment [4] concerns Escherichia coli. Put plainly: Antimicrobial activity against Escherichia coli J5 transconjugants expressing beta lactamase CTX-M-9 isolated from human flora associated C3H rat infected with Salmonella enterica serotype Virchow and treated with Cefixime by Etest method. Summed up: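 Etest MICs on Müller-Hinton agar, in μg/ml, with ATCC 25922 as QC. Isolates were fecal E. coli J5 transconjugants from human flora-associated C3H rats coinoculated orally with 8 log10 CFU J5, then Virchow donor, and gavaged with cefixime 4 mg/kg twice daily for 8 days. Isolates were picked on Drigalski agar with 250 μg/ml rifampin plus 4 μg/ml cefixime and confirmed by PCR/PFGE and blaCTX-M-9 PCR.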

The subject of experiment [5] is Escherichia coli. Put plainly: Antimicrobial activity against Escherichia coli J5 by Etest method. Summed up: as §1

This passage reports MIC results from ChEMBL document CHEMBL1212773, “Transfer of plasmid-mediated CTX-M-9 from Salmonella enterica serotype Virchow to Enterobacteriaceae in human flora-associated rats treated with cefixime” (2010).

Molecules are shown by their SMILES. Values after ≈ are worked out from the molar mass of the structure shown.

The term MIC denotes the lowest concentration that inhibits growth of the organism. High values mean weaker potency, low ones greater potency.

`CC1(C)S[C@@H]2[C@H](NC(=O)[C@H](N)c3ccccc3)C(=O)N2[C@H]1C(=O)O` [AMPICILLIN]: the MIC in the experiment on Escherichia coli [1] worked out at 16 µg/mL (≈ 45.8 µM); against Salmonella enterica, 128 µg/mL (≈ 366 µM); with Escherichia coli [2], 4 µg/mL (≈ 11.4 µM); against Escherichia coli [3], 16 µg/mL (≈ 45.8 µM); against Escherichia coli [4], 16 µg/mL (≈ 45.8 µM); against Escherichia coli [5], 4 µg/mL (≈ 11.4 µM).

As to `C=CC1=C(C(=O)O)N2C(=O)[C@@H](NC(=O)/C(=N\OCC(=O)O)c3csc(N)n3)[C@H]2SC1` [CEFIXIME], the MIC against Escherichia coli [1] turned out to be 8 µg/mL (≈ 17.6 µM); in the experiment with Salmonella enterica, 8 µg/mL (≈ 17.6 µM); against Escherichia coli [2], 0.125 µg/mL (≈ 0.276 µM); with Escherichia coli [3] it was 8 µg/mL (≈ 17.6 µM); against Escherichia coli [4], 8 µg/mL (≈ 17.6 µM); in the experiment on Escherichia coli [5] it was 0.125 µg/mL (≈ 0.276 µM).

With `CO/N=C(\C(=O)N[C@@H]1C(=O)N2C(C(=O)O)=C(COC(C)=O)CS[C@H]12)c1csc(N)n1` [CEFOTAXIME], the minimum inhibitory concentration (MIC) against Escherichia coli [1] was 0.5 µg/mL (≈ 1.1 µM); in the experiment on Salmonella enterica it was > 8 µg/mL; against Escherichia coli [2], 0.03 µg/mL (≈ 0.0659 µM); in the experiment with Escherichia coli [3] it was 0.5 µg/mL (≈ 1.1 µM); with Escherichia coli [4], 0.5 µg/mL (≈ 1.1 µM); with Escherichia coli [5] it was 0.03 µg/mL (≈ 0.0659 µM).

As for `CO[C@@]1(NC(=O)Cc2cccs2)C(=O)N2C(C(=O)O)=C(COC(N)=O)CS[C@@H]21` [CEFOXITIN], the MIC in the experiment with Escherichia coli [1] stood at 16 µg/mL (≈ 37.4 µM); in the experiment with Salmonella enterica it was 16 µg/mL (≈ 37.4 µM); against Escherichia coli [2], 4 µg/mL (≈ 9.36 µM); in the experiment on Escherichia coli [3], 8 µg/mL (≈ 18.7 µM); against Escherichia coli [4] it was 16 µg/mL (≈ 37.4 µM); in the experiment with Escherichia coli [5], 4 µg/mL (≈ 9.36 µM).

Consider `CC(C)(O/N=C(\C(=O)N[C@@H]1C(=O)N2C(C(=O)[O-])=C(C[n+]3ccccc3)CS[C@H]12)c1csc(N)n1)C(=O)O` [CEFTAZIDIME], for which the MIC with Escherichia coli [1] amounted to 1 µg/mL (≈ 1.83 µM); against Salmonella enterica, 8 µg/mL (≈ 14.6 µM); in the experiment on Escherichia coli [2], 0.125 µg/mL (≈ 0.229 µM); in the experiment with Escherichia coli [3], 1 µg/mL (≈ 1.83 µM); with Escherichia coli [4], 1 µg/mL (≈ 1.83 µM); against Escherichia coli [5], 0.125 µg/mL (≈ 0.229 µM).

With `CO/N=C(\C(=O)N[C@@H]1C(=O)N2C(C(=O)O)=C(CSC(=O)c3ccco3)CS[C@H]12)c1csc(N)n1` [CEFTIOFUR], the MIC against Escherichia coli [1] was 1 µg/mL (≈ 1.91 µM); against Salmonella enterica it was > 8 µg/mL; against Escherichia coli [2], 0.25 µg/mL (≈ 0.477 µM); against Escherichia coli [3], 1 µg/mL (≈ 1.91 µM); against Escherichia coli [4], 1 µg/mL (≈ 1.91 µM); with Escherichia coli [5], 0.25 µg/mL (≈ 0.477 µM).

Turning to `CO/N=C(\C(=O)N[C@@H]1C(=O)N2C(C(=O)O)=C(COC(N)=O)CS[C@H]12)c1ccco1` [CEFUROXIME], the MIC is 16 µg/mL (≈ 37.7 µM) in the experiment on Escherichia coli [1]; > 32 µg/mL in the experiment on Salmonella enterica; 2 µg/mL (≈ 4.71 µM) against Escherichia coli [2]; 16 µg/mL (≈ 37.7 µM) with Escherichia coli [3]; 8 µg/mL (≈ 18.9 µM) in the experiment on Escherichia coli [4]; 2 µg/mL (≈ 4.71 µM) against Escherichia coli [5].

`CCn1cc(C(=O)O)c(=O)c2ccc(C)nc21` [NALIDIXIC ACID]: the MIC against Escherichia coli [1] worked out at 4 µg/mL (≈ 17.2 µM); against Salmonella enterica it was 256 µg/mL (≈ 1100 µM); with Escherichia coli [2], 4 µg/mL (≈ 17.2 µM); in the experiment with Escherichia coli [3], 4 µg/mL (≈ 17.2 µM); in the experiment with Escherichia coli [4], 4 µg/mL (≈ 17.2 µM); in the experiment on Escherichia coli [5] it was 4 µg/mL (≈ 17.2 µM).

On to `CO[C@H]1/C=C/O[C@@]2(C)Oc3c(C)c(O)c4c(O)c(c(/C=N/N5CCN(C)CC5)c(O)c4c3C2=O)NC(=O)/C(C)=C\C=C\[C@H](C)[C@H](O)[C@@H](C)[C@@H](O)[C@@H](C)[C@H](OC(C)=O)[C@@H]1C` [RIFAMPIN], for which the MIC was > 512 µg/mL in the experiment on Escherichia coli [1]; 4 µg/mL (≈ 4.86 µM) with Salmonella enterica; 4 µg/mL (≈ 4.86 µM) against Escherichia coli [2]; > 512 µg/mL with Escherichia coli [3]; > 512 µg/mL against Escherichia coli [4]; > 512 µg/mL in the experiment on Escherichia coli [5].

On to `CN[C@@H]1[C@H](O[C@H]2[C@H](O[C@H]3[C@H](O)[C@@H](O)[C@H](N=C(N)N)[C@@H](O)[C@@H]3N=C(N)N)O[C@@H](C)[C@]2(O)C=O)O[C@@H](CO)[C@H](O)[C@H]1O` [STREPTOMYCIN], for which the minimal inhibitory concentration (MIC) is 2 µg/mL (≈ 3.44 µM) in the experiment on Escherichia coli [1]; 128 µg/mL (≈ 220 µM) in the experiment with Salmonella enterica; 2 µg/mL (≈ 3.44 µM) against Escherichia coli [2]; 2 µg/mL (≈ 3.44 µM) in the experiment with Escherichia coli [3]; 2 µg/mL (≈ 3.44 µM) with Escherichia coli [4]; 2 µg/mL (≈ 3.44 µM) with Escherichia coli [5].

`Cc1cc(NS(=O)(=O)c2ccc(N)cc2)no1` [SULFAMETHOXAZOLE]: the minimum inhibitory concentration (MIC) was 4 µg/mL (≈ 15.8 µM) in the experiment with Escherichia coli [1]; > 512 µg/mL against Salmonella enterica; 8 µg/mL (≈ 31.6 µM) against Escherichia coli [2]; 4 µg/mL (≈ 15.8 µM) in the experiment with Escherichia coli [3]; 4 µg/mL (≈ 15.8 µM) in the experiment with Escherichia coli [4]; 8 µg/mL (≈ 31.6 µM) with Escherichia coli [5].

Turning to `CN(C)[C@@H]1C(O)=C(C(N)=O)C(=O)[C@@]2(O)C(O)=C3C(=O)c4c(O)cccc4[C@@](C)(O)[C@H]3C[C@@H]12` [TETRACYCLINE], the MIC against Escherichia coli [1] is 4 µg/mL (≈ 9 µM); against Salmonella enterica it was 64 µg/mL (≈ 144 µM); with Escherichia coli [2] it was 1 µg/mL (≈ 2.25 µM); against Escherichia coli [3], 2 µg/mL (≈ 4.5 µM); in the experiment on Escherichia coli [4] it was 2 µg/mL (≈ 4.5 µM); in the experiment on Escherichia coli [5], 1 µg/mL (≈ 2.25 µM).

As for `COc1cc(Cc2cnc(N)nc2N)cc(OC)c1OC` [TRIMETHOPRIM], the MIC against Escherichia coli [1] was 1 µg/mL (≈ 3.44 µM); in the experiment on Salmonella enterica, > 64 µg/mL; with Escherichia coli [2] it was 0.5 µg/mL (≈ 1.72 µM); against Escherichia coli [3], 0.5 µg/mL (≈ 1.72 µM); in the experiment with Escherichia coli [4] it was 0.5 µg/mL (≈ 1.72 µM); against Escherichia coli [5], 0.5 µg/mL (≈ 1.72 µM).
